Results as given in ChEMBL document CHEMBL4152358, “In vitro and in vivo anti-inflammatory properties of imine resveratrol analogues” (Bioorg Med Chem, 2018).
pIC50: −log10 of the molar value. The source made the active and inactive calls. No cut-off for these calls is given here.

Tested on: RAW264.7
Test: Cytotoxicity against mouse RAW264.7 cells assessed as reduction in cell viability at 50 uM after 48 hrs by MTT assay
Assay type: cell-based
Details: raw264.7, 48 h
Summary of the method: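 RAW264.7 cells seeded at 2 x 10⁵/well and grown 24 h, then exposed to 25 or 50 µM (ethanol ≤1%) for 48 h. MTT 0.5 mg/mL added for 2 h at 37 °C, formazan dissolved in DMSO, OD read at 595 nm. Viability given relative to untreated control, mean SD.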
With `Oc1ccc(/C=C/c2cc(O)cc(O)c2)cc1` [RESVERATROL] the Activity was “Non-Toxic”.
In the case of `COc1ccc(/C=N/Nc2ccc([N+](=O)[O-])cc2[N+](=O)[O-])cc1O`, the Activity was “Toxic”.
With `O=[N+]([O-])c1ccc(N/N=C/c2cc(Br)ccc2O)c([N+](=O)[O-])c1` the Activity was “Toxic”.
In the case of `O=C(O)c1ccc(/C=N/Nc2ccccc2)cc1`, the Activity was “Toxic”.
With `O=C(O)c1ccc(/C=N/Nc2ccc([N+](=O)[O-])cc2[N+](=O)[O-])cc1` the Activity was “Toxic”.
With `COc1ccc(/C=N/Nc2ccccc2)c(O)c1` the Activity was “Toxic”.
With `O=[N+]([O-])c1ccc(/C=N/c2ccccc2S)cc1` the Activity was “Toxic”.

Tested on: RAW264.7
Test: Cytotoxicity against mouse RAW264.7 cells assessed as reduction in cell viability at >= 100 uM after 48 hrs by MTT assay
Assay type: cell-based
Details: raw264.7, 48 h
For `Oc1ccc(/C=C/c2cc(O)cc(O)c2)cc1` [RESVERATROL], the Activity was “Toxic”.

Tested on: Peritoneal macrophage
Test: Cytotoxicity against C57/BL6 mouse peritoneal macrophages assessed as reduction in cell viability at 50 uM after 48 hrs by MTT assay
Assay type: cell-based
Details: not given
In the case of `COc1ccc(/C=N/Nc2ccc([N+](=O)[O-])cc2[N+](=O)[O-])cc1O`, the Activity was “Toxic”.
For `O=[N+]([O-])c1ccc(N/N=C/c2cc(Br)ccc2O)c([N+](=O)[O-])c1`, the Activity was “Toxic”.
For `O=C(O)c1ccc(/C=N/Nc2ccccc2)cc1`, the Activity was “Toxic”.
With `O=C(O)c1ccc(/C=N/Nc2ccc([N+](=O)[O-])cc2[N+](=O)[O-])cc1` the Activity was “Toxic”.
In the case of `COc1ccc(/C=N/Nc2ccccc2)c(O)c1`, the Activity was “Toxic”.
For `O=[N+]([O-])c1ccc(/C=N/c2ccccc2S)cc1`, the Activity was “Toxic”.

Tested on: not listed separately
Test: Antioxidant activity assessed as DPPH radical scavenging activity after 30 mins by spectrophotometric method
Assay type: functional
Details: not given
Summary of the method: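 Left 30 min at room temperature in the dark and absorbance read at 510 nm. IC50 taken graphically from the linear range of the concentration versus scavenging plot. Run twice, each in triplicate.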
With `Oc1ccc(/C=C/c2cc(O)cc(O)c2)cc1` [RESVERATROL] the pIC50 was 4.18.

Tested on: RAW264.7
Test: Antiinflammatory activity in mouse RAW264.7 cells assessed as inhibition of LPS/IFNgamma-induced NO production by measuring NO levels incubated with LPS/IFNgamma for 1 hr followed by compound addition measured after 48 hrs by Griess assay (reference value: 55 +/- 2.6 microM)
Assay type: functional
Details: not given
Work on `Oc1ccc(/C=C/c2cc(O)cc(O)c2)cc1` [RESVERATROL] yielded an Activity of 44.5 µM.

Tested on: RAW264.7
Test: Antiinflammatory activity in mouse RAW264.7 cells assessed as inhibition of LPS-induced CCL-2 production by measuring CCL-2 levels incubated with LPS for 1 hr followed by compound addition measured after 48 hrs by ELISA (reference value: 12.73 +/- 0.10 ng/ml)
Assay type: functional
Details: not given
Work on `Oc1ccc(/C=C/c2cc(O)cc(O)c2)cc1` [RESVERATROL] yielded an Activity of 6.6 ng/mL.

Tested on: J774.A1
Test: Antiinflammatory activity in mouse J774A.1 cells assessed as inhibition of LPS-induced IL-1beta production by measuring IL-1beta levels incubated with LPS for 1 hr followed by compound addition measured after 24 hrs by ELISA (reference value: 382.3 +/- 50 pg/ml)
Assay type: functional
Details: not given
For `Oc1ccc(/C=C/c2cc(O)cc(O)c2)cc1` [RESVERATROL], the Activity was 159.7 pg/mL.

Tested on: RAW264.7
Test: Antiinflammatory activity in mouse RAW264.7 cells assessed as inhibition of LPS-induced IL-6 production by measuring IL-6 levels incubated with LPS for 1 hr followed by compound addition measured after 48 hrs by ELISA (reference value: 2.9 +/- 0.3 ng/ml)
Assay type: functional
Details: not given
Compound `Oc1ccc(/C=C/c2cc(O)cc(O)c2)cc1` [RESVERATROL] has an Activity of 1.6 ng/mL.

Tested on: RAW264.7
Test: Antiinflammatory activity in mouse RAW264.7 cells assessed as inhibition of LPS-induced IL-12 production by measuring IL-12 levels incubated with LPS for 1 hr followed by compound addition measured after 48 hrs by ELISA (reference value: 4839.2 +/- 2.2 pg/ml)
Assay type: functional
Details: not given
Work on `Oc1ccc(/C=C/c2cc(O)cc(O)c2)cc1` [RESVERATROL] yielded an Activity of 1036 pg/mL.

Tested on: RAW264.7
Test: Antiinflammatory activity in mouse RAW264.7 cells assessed as inhibition of LPS-induced TNFalpha production by measuring TNFalpha levels incubated with LPS for 1 hr followed by compound addition measured after 48 hrs by ELISA (reference value: 58.6 +/- 7.4 ng/ml)
Assay type: functional
Details: not given
Compound `Oc1ccc(/C=C/c2cc(O)cc(O)c2)cc1` [RESVERATROL] has an Activity of 31 ng/mL.

Tested on: Murine T-cell line
Test: Antiproliferative activity against Con-A-induced T cells isolated from splenocytes of C57/BL6 mouse at 50 uM incubated with Con-A for 1 hr followed by compound addition measured after 72 hrs by MTT assay
Assay type: functional, cell-based
Details: not given
Summary of the method: (§1)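 C57BL/6 splenocytes (1x10⁵/well) cultured in RPMI 1640 with 10% FBS. Stimulated 1 h with Con A 5 µg/mL (T cells) or E. coli LPS 1 µg/mL (B cells) at 37°C, 5% CO₂. Treated at 50 µM and cultured 72 h more, then read by MTT. Expressed as % proliferation relative to untreated stimulated cells.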
With `Oc1ccc(/C=C/c2cc(O)cc(O)c2)cc1` [RESVERATROL] the Activity was “Active”.

Tested on: B-cell line
Test: Antiproliferative activity against LPS-induced B cells isolated from splenocytes of C57/BL6 mouse at 50 uM incubated with LPS for 1 hr followed by compound addition measured after 72 hrs by MTT assay
Assay type: functional, cell-based
Details: not given
Summary of the method: as §1
For `Oc1ccc(/C=C/c2cc(O)cc(O)c2)cc1` [RESVERATROL], the Activity was “Active”.

Tested on: RAW264.7
Test: Immunomodulatory activity in LPS-stimulated mouse RAW264.7 cells assessed as decrease in CD80 expression at 50 uM incubated with LPS for 1 hr followed by compound addition measured after 24 hrs by flow cytometry
Assay type: functional, cell-based
Details: not given
Summary of the method: (§2)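 RAW 264.7 cells (4 x 10⁵/well, triplicate) given E. coli LPS 1 µg/mL for 1 h, then treated at 50 µM for 24 h. Cells Fc-blocked with anti-CD16/32 and stained with FITC anti-CD80, anti-CD86 or anti-MHC II (I-A^b). Two independent experiments.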
For `Oc1ccc(/C=C/c2cc(O)cc(O)c2)cc1` [RESVERATROL], the Activity was “Active”.

Tested on: RAW264.7
Test: Immunomodulatory activity in LPS-stimulated mouse RAW264.7 cells assessed as decrease in CD86 expression at 50 uM incubated with LPS for 1 hr followed by compound addition measured after 24 hrs by flow cytometry
Assay type: functional, cell-based
Details: not given
Summary of the method: as §2
For `Oc1ccc(/C=C/c2cc(O)cc(O)c2)cc1` [RESVERATROL], the Activity was “Active”.

Tested on: RAW264.7
Test: Immunomodulatory activity in LPS-stimulated mouse RAW264.7 cells assessed as decrease in MHC-2 expression at 50 uM incubated with LPS for 1 hr followed by compound addition measured after 24 hrs by flow cytometry
Assay type: functional, cell-based
Details: not given
Summary of the method: as §2
For `Oc1ccc(/C=C/c2cc(O)cc(O)c2)cc1` [RESVERATROL], the Activity was “inactive”.

Tested on: Mus musculus
Test: Antiinflammatory activity in Balb/c mouse ear edema model assessed as inhibition of croton oil-induced ear edema at 0.1 mg/ear administered topically immediately post croton oil treatment and measured after 4 hrs relative to control
Assay type: functional
Details: not given
Summary of the method: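 Female Balb/c mice 8–10 weeks old (n = 6/group). 20 µL of 2.5% v/v croton oil applied to the inner surface of the right ear, acetone vehicle to the left. Treatment given topically straight after, 0.1 mg/ear in 20 µL, with acetone as negative control. Killed at 4 h and 6 mm plugs taken from both ears. Edema read as right minus left ear plug weight, mean S.D.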
With `Oc1ccc(/C=C/c2cc(O)cc(O)c2)cc1` [RESVERATROL] the “inhibition (INH)” value was 40%.

Tested on: Mus musculus
Test: Antiinflammatory activity in croton oil-induced Balb/c mouse ear edema model assessed as inhibition of leucocyte infiltration at 0.1 mg/ear administered topically immediately post croton oil treatment and measured after 4 hrs by hematoxylin and eosin staining based light microscopic method
Assay type: functional, organism-based
Details: not given
Summary of the method: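 Ear plugs from the 4 h croton oil edema test in Balb/c mice were fixed 24 h in 70% ethanol, kept in 10% formalin, paraffin-embedded and cut at 4 µm. Sections stained with H&E and leucocyte infiltration judged qualitatively by light microscopy at 400x.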
For `Oc1ccc(/C=C/c2cc(O)cc(O)c2)cc1` [RESVERATROL], the “inhibition of leucocyte infiltration (qualitative)” value was “Active”.

Tested on: Mus musculus
Test: Effect on IL-1beta production in ear tissue of croton oil-induced Balb/c mouse ear edema model at 0.1 mg/ear administered topically immediately post croton oil treatment by ELISA
Assay type: functional, organism-based
Details: not given
Summary of the method: (§3)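 Half of each ear plug from the 4 h croton oil edema test (topical 0.1 mg/ear) was homogenized in extraction buffer (BSA 0.5%, PMSF 0.1%, […], EDTA 10mM, aprotinin 20kIU/ml) and spun at 440g for 15 min at 4 °C. IL-1β, IL-6 or CCL-2 in the supernatant measured by ELISA.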
For `Oc1ccc(/C=C/c2cc(O)cc(O)c2)cc1` [RESVERATROL], the Activity was “inactive”.

Tested on: Mus musculus
Test: Inhibition of myeloperoxidase activity in ear tissue of croton oil-induced Balb/c mouse ear edema model at 0.1 mg/ear administered topically immediately post croton oil treatment by spectrophotometric method
Assay type: functional, organism-based
Details: not given
Summary of the method: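 Ear tissue homogenized in PBS and the pellet resuspended in 0.5% HTAB, then given 3 freeze/thaw cycles. Cleared supernatant mixed 1:1 with 6 mM o-phenylenediamine in 10 mM citrate pH 4.5, with 20% H₂O₂ added. Stopped after 15 min with 1 M H₂SO₄ and read spectrophotometrically.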
In the case of `Oc1ccc(/C=C/c2cc(O)cc(O)c2)cc1` [RESVERATROL], the inhibition was “Active”.

Tested on: Mus musculus
Test: Inhibition of IL-6 production in ear tissue of croton oil-induced Balb/c mouse ear edema model at 0.1 mg/ear administered topically immediately post croton oil treatment by ELISA
Assay type: functional, organism-based
Details: not given
Summary of the method: as §3
In the case of `Oc1ccc(/C=C/c2cc(O)cc(O)c2)cc1` [RESVERATROL], the inhibition was “inactive”.

Tested on: Mus musculus
Test: Inhibition of CCL-2 production in ear tissue of croton oil-induced Balb/c mouse ear edema model at 0.1 mg/ear administered topically immediately post croton oil treatment by ELISA
Assay type: functional, organism-based
Details: not given
Summary of the method: as §3
In the case of `Oc1ccc(/C=C/c2cc(O)cc(O)c2)cc1` [RESVERATROL], the inhibition was “inactive”.

Tested on: RAW264.7
Test: Antiinflammatory activity in mouse RAW264.7 cells assessed as inhibition of LPS/IFNgamma-induced NO production at 50 uM incubated with LPS/IFNgamma for 1 hr followed by compound addition measured after 48 hrs by Griess assay relative to control
Assay type: functional
Details: not given
Compound `Oc1ccc(/C=C/c2cc(O)cc(O)c2)cc1` [RESVERATROL] has an inhibition at 50 µM of 25%.
